# This is a sample that favours compounds with a hit; in the whole collection about 1.8% have one here.
# Autophagy HCS: autophagy modulators in MEF cells, primary screen, imaging, high-content, MEF GFP-LC3. MEF GFP-LC3 puncta imaging; test concentration mostly 10 µM. 190,000 compounds, 0.98% hits. calls only at 10 µM (by protocol). AID 463193, 2010;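 active = percentage of spot-positive cells more than 3 SD above its plate mean, without a fluorescence outlier flag or 80% toxicity; inconclusive = no clear call, values can overlap the other calls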
# Dynein transport: inhibitors of GR-EGFP nuclear translocation, primary screen, dynein cargo transport inhibitor project, imaging, high-content, 3617.4 mouse cells. test concentration mostly 20 µM; stimulated with dexamethasone, 1 µM; stronger effect = lower value. z-score, hits read low. 220,000 compounds, 0.47% hits;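 active = plate z-score of nuclear minus cytoplasmic receptor signal below a set negative limit, without overly bright fluorescence or cell loss, cut at about -3.5 in these data, passing the limit was not always enough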;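 note: z-score of nuclear minus cytoplasmic ring GR-EGFP intensity difference per well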
#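 Schedule: 48 h induction, then 1 h compound, then 30 min agonist, 37 °C. Buffer or medium: tetracycline-free induction medium containing charcoal-stripped FBS. Reagent: 1.0 µM final dexamethasone stimulus. Evaluation: nuclear versus cytoplasmic GR-EGFP signal, averaged per well. Signal: high-content fluorescence imaging after fixation.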
# TNF necrop inh: inhibitors of TNF-alpha triggered necroptosis, primary screen, cell-based, Jurkat FADD-/-, single concentration. Jurkat FADD-/- TNF necroptosis rescue, ATP luminescence, 24 h; 0 = TNF only, 100 = no-TNF cells. activation (protection from cell death), % at 10 µM. 220,000 compounds, 0.068% hits;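 active = activation, meaning protection from cell death, of at least 50% relative to plate controls; inactive = activation below 50%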;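 note: necroptosis triggered by 40 ng/mL TNF-alpha added together with compound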
# HSV augment: enhancers of HSV replication in host cells, fold increase, host cell viability; HSV replication augmentation in cells; maximum fold increase; 220,000 compounds, 0.005% hits; AID 1956, 2009; in the data active = maximum fold increase above about 1.5; inconclusive = no clear call, values can overlap the other calls; tested in PC3 cells
# Furin inh: human furin inhibitors, primary screen, biochemical, fluorescence intensity; AID 463115, 2010; P09958; 220,000 compounds, 0.061% hits; inhibition, % at 20 µM or 30 µM; purified furin, fluorogenic substrate cleavage; in the data active = inhibition above about 25%
# Target sequence (P09958 108-714 limits assumed): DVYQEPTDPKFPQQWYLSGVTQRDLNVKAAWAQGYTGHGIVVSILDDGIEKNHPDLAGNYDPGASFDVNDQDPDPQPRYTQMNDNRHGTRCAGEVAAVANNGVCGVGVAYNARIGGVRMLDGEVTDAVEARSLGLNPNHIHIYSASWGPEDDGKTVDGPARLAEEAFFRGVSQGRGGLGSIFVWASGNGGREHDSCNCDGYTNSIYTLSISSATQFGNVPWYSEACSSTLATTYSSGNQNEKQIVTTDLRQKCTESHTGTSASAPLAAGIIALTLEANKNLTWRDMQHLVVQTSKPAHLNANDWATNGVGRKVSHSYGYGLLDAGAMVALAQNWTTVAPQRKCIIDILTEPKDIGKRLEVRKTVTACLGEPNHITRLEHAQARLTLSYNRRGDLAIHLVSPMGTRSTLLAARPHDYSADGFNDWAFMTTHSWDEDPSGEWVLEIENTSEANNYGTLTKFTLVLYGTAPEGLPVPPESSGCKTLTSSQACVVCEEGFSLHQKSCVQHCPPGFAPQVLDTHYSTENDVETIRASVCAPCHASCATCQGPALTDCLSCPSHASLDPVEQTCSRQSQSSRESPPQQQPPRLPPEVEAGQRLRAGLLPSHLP
# L929 necroptosis: inhibitors of zVAD-triggered necroptosis, primary screen, L929 cells; L929 zVAD necroptosis rescue, ATP luminescence, 24 h; with zVAD 60 µM; viability rescue, % at 10 µM; 220,000 compounds, 0.38% hits; AID 1377, 2008;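 active = activation, scaled between plate controls, above about 75%, limit read from the data; inactive = activation under that limit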
# Dynein inh conf: dynein cargo transport inhibitors, GR-EGFP translocation, confirmation, imaging, high-content imaging, GR-EGFP cells; shares compounds with Dynein transport; 3617.4 GR-EGFP nuclear translocation imaging, dexamethasone-induced; calls only at 20 µM; AID 463116, 2010; 1,000 compounds, 69% hits;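 active = inhibition of receptor movement into the nucleus at or above a set limit in both runs, with normal cell brightness and cell count; inconclusive = limit reached in only one run, brightness and count normal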;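 note: dexamethasone at 1 µM final in well for 30 min; nuclear minus cytoplasmic GR-EGFP mean intensity difference in channel 2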
# A number is an active result; . = inactive; ? = inconclusive; / = no result given; + = active, no number.
SMILES,Autophagy HCS,Dynein transport,TNF necrop inh,HSV augment,Furin inh,L929 necroptosis,Dynein inh conf
COc1ccc(CNC(=O)C(=O)NCC2OCCN2S(=O)(=O)c2cccs2)cc1 (stereo not given),.,.,.,.,.,.,/
C=CCn1c(SCC(=O)Nc2cc(C)on2)nc2sc3c(c2c1=O)CCCC3,.,.,.,/,.,.,/
CC1=C(CO)C(=O)OC([C@@H](C)C2CC[C@H]3C4C[C@H]5O[C@]56[C@@H](O)C=CC(=O)[C@]6(C)C4CC[C@]23C)C1 (stereo not given in full),/,-3.8,.,.,.,.,?
ClCc1nnc(-c2cc3c(s2)CCCC3)o1,.,-4.5,.,.,.,.,?
COC(=O)C(=Cc1ccccc1[N+](=O)[O-])C(=O)OC,/,-5.4,.,.,.,.,+
N#C/C(=C/c1ccc(N2CCCCCC2)o1)c1ccc(F)cc1,+,.,.,.,.,.,.
O=C(N/N=C\c1ccc(Cl)cc1)c1sccc1-n1cccc1,.,.,.,.,.,.,/
COc1ccc(NC(=O)c2ccc(COc3ccc(C)cc3)o2)cc1,.,.,.,.,.,.,/
COCCn1c(=O)[nH]c(=O)c2c(C(F)(F)F)cc(-c3cccs3)nc21,.,.,.,.,.,.,/
O=C(CN1C(=O)CC(c2ccccc2)S(=O)(=O)c2ccccc21)N1CCCC1 (stereo not given),.,.,.,.,.,.,/
N#C/C(=C/c1ccc(N2CCCCC2)o1)C(=O)Nc1ccc(Cl)cc1,+,.,.,?,.,.,.
CC(C)CNS(=O)(=O)c1ccc(CCC(=O)N2CCC(C(N)=O)CC2)cc1,.,.,.,.,.,.,/
Cn1c(=O)oc2cc(S(=O)(=O)Nc3ccc4c(c3)OCCO4)ccc21,.,.,.,.,.,.,.
CC1(C)CC(=O)C(C=Nc2ccc(O)c(N=CC3=C(O)CC(C)(C)CC3=O)c2)=C(O)C1,.,.,.,.,.,.,/
Cc1ccc(NC(=O)CCNS(=O)(=O)c2cc(Br)cnc2N)cc1Cl,.,.,.,.,.,/,/
COc1ccc(NC(=O)CCc2nc3ccccc3[nH]2)cc1,.,.,.,.,.,.,/
COC(=O)CSCc1nc2ccccc2[nH]c1=O,.,.,.,.,.,/,/
CCC(C)(C)C1CCc2[nH]nc(C(=O)N/N=C(\C)c3ccco3)c2C1 (stereo not given),/,-3.8,.,.,.,.,.
Clc1nc(CN2CCCCC2)nc2sc3c(c12)CCCC3,.,-3.7,.,.,.,.,.
O=[N+]([O-])c1ccc(-c2cn3nc(-c4ccccc4)c(-c4ccccc4)nc3n2)cc1,/,.,.,.,.,.,/
Cc1ccccc1N1C(=O)CC(Sc2nnc(-c3ccccc3)o2)C1=O (stereo not given),.,-7.3,.,.,.,.,+
O=C(Nc1c(S(=O)(=O)c2ccc(Cl)cc2)csc1Br)c1ccccc1Cl,/,.,.,.,.,.,/
COC(=O)C1=C(C)N(CCC2=CCCCC2)C(=O)C1,.,-4.1,.,.,.,.,.
CCOC(=O)/C(=C\C=C1/Sc2cc(OCC)c(OCC)cc2N1CC)C(C)=O,+,.,.,/,.,.,.
COC(=O)/C(C#N)=C/c1c(Oc2cccc(C)c2C)nc2ccccn2c1=O,/,.,.,.,.,.,/
SMILES,Autophagy HCS,Dynein transport,TNF necrop inh,HSV augment,Furin inh,L929 necroptosis,Dynein inh conf
Cc1ccc(SC(=O)c2c([N+](=O)[O-])c(C)nn2C)cc1,/,-4.2,.,.,.,.,+
O=C(C1CCN(c2nnc(-n3cccc3)s2)CC1)N1CCN(Cc2ccc3c(c2)OCO3)CC1,.,.,.,.,.,.,/
NNC(=O)CSc1cccc2cccnc12,.,.,.,.,.,/,/
CC(C)CCn1c(=O)c2ccccc2n2c(CCl)nnc12,.,-4.5,.,.,.,.,+
Cc1ccc(-n2nnnc2C(Cl)c2nnnn2-c2ccc(C)cc2)cc1,.,-4.2,.,.,.,.,+
CCCS(=O)(=O)c1nnnn1-c1cccc(OC)c1,.,-5.5,.,.,.,.,+
